The target in data set [1] is T1, ABCC1 (MRP1) (Homo sapiens, UniProt P33527). The data set can be described thus: Inhibition of ABCC1 (unknown origin) expressed in Flp-In-293 cells assessed as maximal inhibition at 1 uM by FACS based flow cytometry. In general terms: A flow cytometer gives signals particle by particle.
Data set [2] addresses T2, Broad substrate specificity ATP-binding cassette transporter ABCG2 (Homo sapiens, UniProt Q9UNQ0).
T2 sequence (Q9UNQ0 whole entry): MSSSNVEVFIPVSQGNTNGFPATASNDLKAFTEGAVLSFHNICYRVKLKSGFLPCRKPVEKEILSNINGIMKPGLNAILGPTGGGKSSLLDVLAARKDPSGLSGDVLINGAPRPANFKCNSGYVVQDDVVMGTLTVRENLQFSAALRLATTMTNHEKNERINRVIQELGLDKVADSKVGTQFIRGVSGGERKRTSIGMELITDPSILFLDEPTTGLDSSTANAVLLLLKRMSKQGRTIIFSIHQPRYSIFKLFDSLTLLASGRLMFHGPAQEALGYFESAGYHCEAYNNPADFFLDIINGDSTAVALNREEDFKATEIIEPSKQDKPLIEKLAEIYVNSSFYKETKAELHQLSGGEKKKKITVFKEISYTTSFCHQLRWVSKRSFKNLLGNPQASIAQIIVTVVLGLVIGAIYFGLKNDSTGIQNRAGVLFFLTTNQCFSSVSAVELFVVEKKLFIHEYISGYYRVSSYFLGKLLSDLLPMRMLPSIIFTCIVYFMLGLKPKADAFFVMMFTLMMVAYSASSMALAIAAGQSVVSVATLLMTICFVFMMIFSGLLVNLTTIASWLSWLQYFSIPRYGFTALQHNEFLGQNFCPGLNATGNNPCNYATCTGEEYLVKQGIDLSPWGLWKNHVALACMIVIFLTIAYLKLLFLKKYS
Description: (§1) Inhibition of ABCG2 (unknown origin) in HEK293 cells assessed as maximal inhibition of mitoxantrone efflux at 1 uM by fluorescence based flow cytometry relative to control. In kind it is cell-based. The following applies: hek293, 1 µM. The method, boiled down:
(§2)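 Efflux assay in HEK293-ABCG2 cells, with parental HEK293 cells as negative control. Cells seeded at 5×10^4/well overnight, then given compound plus 4 µM mitoxantrone (0.5% DMSO) for 30 min at 37 °C. Cells washed, trypsinized and resuspended in cold DPBS with 2% BSA.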

The target in data set [3] is T1, ABCC1 (MRP1). Description: Inhibition of ABCC1 (unknown origin) expressed in Flp-In-293 cells assessed as maximal inhibition at 10 uM by FACS based flow cytometry.
The nature of data set [4]: Cytotoxicity against human HEK293 cells assessed as cell viability at 20 uM measured after 72 hrs by MTT assay. In kind it is cell-based. The following applies: read-out: Activity. In general terms: Formazan colour is commonly taken as a measure of viable cells.
Data set [5] deals with T2, Broad substrate specificity ATP-binding cassette transporter ABCG2. Description: Inhibition of ABCG2 (unknown origin) in HEK293 cells assessed as maximal inhibition of mitoxantrone efflux by fluorescence based flow cytometry. It is filed as cell-based. The method, boiled down:
as §2

The target in data set [6] is T3, ABCB1 (Homo sapiens, UniProt P08183). The data set can be described thus: Inhibition of ABCB1 (unknown origin) expressed in NIH/3T3 cells assessed as maximal inhibition at 1 uM by FACS based flow cytometry.
Data set [7] addresses T3, ABCB1. The data set can be described thus: Inhibition of ABCB1 (unknown origin) expressed in NIH/3T3 cells assessed as maximal inhibition at 10 uM by FACS based flow cytometry.
Data set [8] has as its target T2, Broad substrate specificity ATP-binding cassette transporter ABCG2. Description: Inhibition of ABCG2 (unknown origin) expressed in HEK293 cells assessed as maximal inhibition at 1 uM by FACS based flow cytometry. The following applies: hek293, 1 µM.
A short description of data set [9]: Cytotoxicity against human HEK293 cells assessed as cell viability at 10 uM measured after 72 hrs by MTT assay. It is filed as cell-based. The following applies: read-out: Activity.
Another data set has as its target T4, ABCG2 (Homo sapiens, UniProt Q9UNQ0).
T4 sequence (Q9UNQ0 whole entry): T2 sequence (Q9UNQ0 whole entry)
The data set is described as §1. It is filed as cell-based. The conditions noted are these: HEK293 cells with ABCG2, probe mitoxantrone, read-out: Imax. A digest of the protocol: as §2

T1 sequence (P33527 whole entry): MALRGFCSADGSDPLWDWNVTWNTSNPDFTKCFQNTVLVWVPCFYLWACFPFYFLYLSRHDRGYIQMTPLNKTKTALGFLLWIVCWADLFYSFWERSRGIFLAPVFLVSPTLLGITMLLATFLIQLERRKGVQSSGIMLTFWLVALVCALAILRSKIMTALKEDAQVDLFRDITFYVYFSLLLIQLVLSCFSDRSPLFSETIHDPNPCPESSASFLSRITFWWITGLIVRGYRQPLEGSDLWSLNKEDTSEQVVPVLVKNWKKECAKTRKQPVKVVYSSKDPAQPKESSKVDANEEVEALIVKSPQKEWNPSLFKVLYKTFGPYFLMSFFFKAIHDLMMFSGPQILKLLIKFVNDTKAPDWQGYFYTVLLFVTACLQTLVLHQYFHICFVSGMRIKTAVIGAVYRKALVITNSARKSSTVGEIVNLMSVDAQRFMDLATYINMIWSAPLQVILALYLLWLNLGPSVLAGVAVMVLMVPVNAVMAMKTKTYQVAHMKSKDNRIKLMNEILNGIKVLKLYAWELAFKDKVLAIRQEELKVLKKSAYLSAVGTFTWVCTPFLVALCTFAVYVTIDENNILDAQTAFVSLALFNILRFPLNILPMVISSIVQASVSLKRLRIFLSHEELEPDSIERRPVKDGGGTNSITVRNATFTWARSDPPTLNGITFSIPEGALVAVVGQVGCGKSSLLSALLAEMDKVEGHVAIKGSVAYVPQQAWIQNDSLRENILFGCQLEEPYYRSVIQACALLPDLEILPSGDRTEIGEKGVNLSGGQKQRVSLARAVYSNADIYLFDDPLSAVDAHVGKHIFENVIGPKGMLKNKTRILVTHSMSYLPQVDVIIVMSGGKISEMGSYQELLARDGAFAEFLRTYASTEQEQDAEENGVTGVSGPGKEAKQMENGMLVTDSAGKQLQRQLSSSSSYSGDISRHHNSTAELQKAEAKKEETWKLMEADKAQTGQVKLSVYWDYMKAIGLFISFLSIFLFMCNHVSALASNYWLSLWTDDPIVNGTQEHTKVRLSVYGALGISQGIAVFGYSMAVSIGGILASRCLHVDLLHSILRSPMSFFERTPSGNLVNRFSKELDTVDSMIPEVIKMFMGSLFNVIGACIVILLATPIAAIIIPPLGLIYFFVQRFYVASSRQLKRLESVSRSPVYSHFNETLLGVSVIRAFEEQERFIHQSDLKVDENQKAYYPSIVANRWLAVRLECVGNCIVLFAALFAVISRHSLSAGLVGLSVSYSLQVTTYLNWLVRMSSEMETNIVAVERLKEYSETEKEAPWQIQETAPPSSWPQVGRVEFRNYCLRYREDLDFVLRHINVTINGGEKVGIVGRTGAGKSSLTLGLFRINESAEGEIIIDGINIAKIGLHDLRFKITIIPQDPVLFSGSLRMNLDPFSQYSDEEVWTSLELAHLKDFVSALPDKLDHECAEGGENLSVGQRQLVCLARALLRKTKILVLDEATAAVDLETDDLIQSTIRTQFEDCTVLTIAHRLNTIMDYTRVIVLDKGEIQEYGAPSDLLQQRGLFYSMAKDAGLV
T3 sequence (P08183 whole entry): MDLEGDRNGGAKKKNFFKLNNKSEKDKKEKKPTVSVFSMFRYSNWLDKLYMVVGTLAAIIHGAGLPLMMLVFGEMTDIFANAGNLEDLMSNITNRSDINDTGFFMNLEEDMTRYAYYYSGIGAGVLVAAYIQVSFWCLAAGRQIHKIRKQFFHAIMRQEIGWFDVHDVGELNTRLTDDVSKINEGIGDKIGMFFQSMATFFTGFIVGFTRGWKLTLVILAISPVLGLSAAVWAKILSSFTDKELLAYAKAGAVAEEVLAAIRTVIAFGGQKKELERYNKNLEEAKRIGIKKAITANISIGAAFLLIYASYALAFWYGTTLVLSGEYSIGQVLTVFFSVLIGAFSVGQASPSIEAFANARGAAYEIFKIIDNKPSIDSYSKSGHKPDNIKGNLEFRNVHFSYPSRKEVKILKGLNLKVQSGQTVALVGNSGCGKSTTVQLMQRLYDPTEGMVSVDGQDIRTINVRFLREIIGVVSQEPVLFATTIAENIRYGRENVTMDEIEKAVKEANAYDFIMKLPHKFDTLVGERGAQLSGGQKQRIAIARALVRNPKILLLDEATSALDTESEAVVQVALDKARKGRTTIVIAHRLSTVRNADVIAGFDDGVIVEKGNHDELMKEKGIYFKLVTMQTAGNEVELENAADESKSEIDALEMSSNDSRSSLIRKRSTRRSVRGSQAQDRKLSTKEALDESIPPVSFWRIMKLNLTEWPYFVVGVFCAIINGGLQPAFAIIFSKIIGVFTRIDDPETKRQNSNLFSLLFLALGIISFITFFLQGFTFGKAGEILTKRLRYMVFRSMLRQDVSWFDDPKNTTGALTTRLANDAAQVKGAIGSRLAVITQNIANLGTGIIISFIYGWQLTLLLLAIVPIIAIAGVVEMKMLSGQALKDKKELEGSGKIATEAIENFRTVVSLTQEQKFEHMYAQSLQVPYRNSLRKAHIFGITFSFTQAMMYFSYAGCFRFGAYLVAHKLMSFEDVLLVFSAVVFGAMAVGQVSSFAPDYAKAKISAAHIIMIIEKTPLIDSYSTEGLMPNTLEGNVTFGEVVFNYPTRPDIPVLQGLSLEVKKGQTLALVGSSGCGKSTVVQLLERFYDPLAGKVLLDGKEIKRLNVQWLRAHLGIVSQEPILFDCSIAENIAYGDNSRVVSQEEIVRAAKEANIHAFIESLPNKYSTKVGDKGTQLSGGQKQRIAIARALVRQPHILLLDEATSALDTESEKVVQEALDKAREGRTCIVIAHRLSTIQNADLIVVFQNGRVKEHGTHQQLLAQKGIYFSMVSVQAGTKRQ

Take `CC[C@@H](C)[C@H](NC(=O)c1cc(=O)c2c(OCc3ccccc3Br)cccc2o1)C(=O)N[C@@H](CC(C)C)C(=O)OC`: the inhibition at 1 µM at ABCC1 (MRP1) [1] came to 10%; on ABCB1 [6], 2%. The Imax in [2] was 83%. Further, the inhibition at 10 µM on ABCC1 (MRP1) [3] came to 13%; on ABCB1 [7], 2%. Also, the viability at 72 h, 20 µM in data set [4] was 104%. For the same molecule, in data set [5], the EC50 came out at 70 nM. Besides, the “inhibition (INH)” value in data set [8] is listed as 83%.
As to `CC[C@@H](C)[C@H](NC(=O)c1cc(=O)c2c(OCc3ccc(Br)cc3)cccc2o1)C(=O)N[C@@H](CC(C)C)C(=O)OC`, the inhibition at 1 µM was 11% at ABCC1 (MRP1) [1] and 4% at ABCB1 [6]. For the same molecule, the Imax in [2] is on record as 52%. In data set [4], the viability at 72 h, 20 µM is 101%. Also, in data set [5], the EC50 is 110 nM. Further, the inhibition at 10 µM on ABCB1 [7] was found to be 6%. The “inhibition (INH)” value in [8] is listed as 52%.
As to `COC(=O)[C@@H](NC(=O)c1cc(=O)c2c(OCc3ccccc3Br)cccc2o1)C(C)C`, the inhibition at 1 µM at ABCC1 (MRP1) [1] was 13%; at ABCB1 [6] it was 8%. In addition, the Imax in [2] is 87%. In [5], the EC50 is 50 nM. In addition, the viability at 72 h, 10 µM in data set [9] is 76%. In addition, the inhibition at 10 µM at ABCB1 [7] is 7%. The “inhibition (INH)” value in data set [8] is 87%.
For `COC(=O)[C@H](CC(C)C)NC(=O)c1cc(=O)c2c(OCc3ccccc3Br)cccc2o1`, the figures for the inhibition at 1 µM on ABCC1 (MRP1) [1] and at ABCB1 [6] were 20% and 7%, respectively. Also, in [2], the Imax was found to be 115%. For the same molecule, the half-maximal effective concentration (EC50) in data set [5] was found to be 140 nM. Also, the viability at 72 h, 10 µM in [9] turned out to be 87%. The inhibition at 10 µM at ABCB1 [7] was found to be 5%. Further, the “inhibition (INH)” value in data set [8] is 115%.
As for `COC(=O)[C@@H](Cc1c[nH]c2ccccc12)NC(=O)c1cc(=O)c2c(OCc3ccc(Br)cc3)cccc2o1`, the inhibition at 1 µM on ABCC1 (MRP1) [1] came to 11.9%; at ABCB1 [6], 7%. The Imax in data set [2] is 85%. In addition, the EC50 in [5] stood at 290 nM. Besides, the viability at 72 h, 10 µM in data set [9] came to 102%. For the same molecule, the inhibition at 10 µM at ABCB1 [7] is 6%. The “inhibition (INH)” value in [8] was 85%.
Regarding `COC(=O)[C@H](Cc1c[nH]c2ccccc12)NC(=O)c1cc(=O)c2c(OCc3ccc(Br)cc3)cccc2o1`, the inhibition at 1 µM at ABCC1 (MRP1) [1] is 10.3%; on ABCB1 [6] it was 7%. In addition, the Imax in [2] stood at 96%. Besides, in data set [5], the EC50 is 480 nM. Besides, the viability at 72 h, 10 µM in data set [9] turned out to be 77%. Besides, the inhibition at 10 µM at ABCB1 [7] was determined as 6%. Moreover, the “inhibition (INH)” value in data set [8] turned out to be 96%.
In the case of `CC[C@@H](C)[C@H](NC(=O)c1cc(=O)c2c(OCc3ccccc3Br)cccc2o1)C(=O)OC`, at ABCC1 (MRP1) [1], the inhibition at 1 µM is 5%. Besides, the Imax in data set [2] is 78%. For the same molecule, in data set [5], the EC50 stood at 100 nM. Moreover, the “inhibition (INH)” value in data set [8] turned out to be 78%.
For `CC[C@@H](C)[C@H](NC(=O)c1cc(=O)c2c(OCc3ccc(Br)cc3)cccc2o1)C(=O)N[C@H](C(=O)OC)C(C)C`, the inhibition at 1 µM at ABCC1 (MRP1) [1] amounted to 12%; on ABCB1 [6], 2%. For the same molecule, the Imax in [2] came out at 72%. In [4], the viability at 72 h, 20 µM came to 89%. Further, the EC50 in data set [5] worked out at 250 nM. Further, the inhibition at 10 µM at ABCB1 [7] came out at 11%. For the same molecule, the “inhibition (INH)” value in [8] amounted to 72%.
As to `COC(=O)[C@H](Cc1ccccc1)NC(=O)c1cc(=O)c2c(OCc3ccccc3Br)cccc2o1`, the values for the inhibition at 1 µM at ABCC1 (MRP1) [1] and on ABCB1 [6] were 26% and 5%, respectively. In addition, the EC50 in [5] was found to be 100 nM. Moreover, the viability at 72 h, 10 µM in data set [9] came to 82%. In addition, the inhibition at 10 µM on ABCB1 [7] came to 6%.
Turning to `CC[C@@H](C)[C@H](NC(=O)c1cc(=O)c2c(OCc3ccc(Br)cc3)cccc2o1)C(=O)OC`, at ABCG2, the Emax at 1 µM stood at 115%. Further, the EC50 in data set [5] stood at 590 nM.
As to `COC(=O)[C@H](Cc1ccccc1)NC(=O)c1cc(=O)c2c(OCc3ccc(Br)cc3)cccc2o1`, the figures for the inhibition at 1 µM on ABCC1 (MRP1) [1] and at ABCB1 [6] were 23% and 6%, respectively. Moreover, in [5], the concentration for a half-maximal effect (EC50) came out at 270 nM. Moreover, the viability at 72 h, 10 µM in [9] was determined as 84%. Besides, at ABCB1 [7], the inhibition at 10 µM was 7%.
For `COC(=O)[C@H](Cc1c[nH]c2ccccc12)NC(=O)c1cc(=O)c2c(OCc3ccccc3Br)cccc2o1`, the inhibition at 1 µM came to 23% on ABCC1 (MRP1) [1] and 7% at ABCB1 [6]. Besides, the Imax in data set [2] stood at 94%. Further, the EC50 in [5] amounted to 600 nM. Moreover, the viability at 72 h, 10 µM in data set [9] turned out to be 88%. Moreover, the inhibition at 10 µM at ABCB1 [7] was 5%. Besides, in data set [8], the “inhibition (INH)” value was found to be 94%.
With `CC[C@@H](C)[C@H](NC(=O)c1cc(=O)c2c(OCc3ccccc3Br)cccc2o1)C(=O)N[C@H](C(=O)OC)C(C)C`, the inhibition at 1 µM on ABCC1 (MRP1) [1] worked out at 11%; on ABCB1 [6], 0%. In addition, the Imax in data set [2] is 85%. Further, the viability at 72 h, 20 µM in data set [4] amounted to 102%. The EC50 in data set [5] was determined as 70 nM. The inhibition at 10 µM at ABCB1 [7] was determined as 0%. For the same molecule, the “inhibition (INH)” value in [8] is 85%.

What is called inhibition is the percentage by which the read-out fell short of the control. By EC50 is commonly meant the midpoint of the concentration-response curve.

The record behind these values is ChEMBL document CHEMBL4706507, “Chromones bearing amino acid residues: Easily accessible and potent inhibitors of the breast cancer resistance protein ABCG2” (Eur J Med Chem, 2020).
